ARFGAP1 inh = inhibits rat ARF GTPase activating protein 1 | Arfgap1-stimulated ARF1 GTP hydrolysis, GDP FP detection | inhibition, % at 16.5 µM | 360,000 tested, 0.26% active | AID 651572;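 active = inhibition above a per-plate limit, mean inhibition of low control wells plus 3 SD, cut at about 25% in these data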;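 note: 0% = DMSO wells with enzyme and 100% = wells lacking Arfgap1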
Target sequence (Q62848 1-136 limits assumed): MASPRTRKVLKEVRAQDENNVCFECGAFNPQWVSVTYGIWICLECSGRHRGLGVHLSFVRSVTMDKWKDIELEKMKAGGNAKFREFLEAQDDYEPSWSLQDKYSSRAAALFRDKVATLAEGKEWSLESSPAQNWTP
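Assay system: purified rat His6-Arfgap1 residues 1-136 (GAP domain); Reagent: human Δ17 ARF1 bound to GTP; Dosing: 16.5 µM single point, 1.26% DMSO; Times: GTP hydrolysis reaction 2 h at 25 °C; Signal: FP, GDP Alexa 633 tracer displaced from anti-GDP antibody, 620/688 nm; Measure: % inhibition from polarization.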
Rtt109 HAT inh = C. albicans Rtt109 histone acetyltransferase inhibition | 330,000 tested, 0.16% active | AID 540336 | Q5AAJ8 | inhibition, % at 34.9 µM | purified Rtt109/Vps75, ThioGlo CoA-SH fluorescence, 4 h;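 active = inhibition of at least 50% in every replicate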
Target sequence (Q5AAJ8 whole entry, looked up): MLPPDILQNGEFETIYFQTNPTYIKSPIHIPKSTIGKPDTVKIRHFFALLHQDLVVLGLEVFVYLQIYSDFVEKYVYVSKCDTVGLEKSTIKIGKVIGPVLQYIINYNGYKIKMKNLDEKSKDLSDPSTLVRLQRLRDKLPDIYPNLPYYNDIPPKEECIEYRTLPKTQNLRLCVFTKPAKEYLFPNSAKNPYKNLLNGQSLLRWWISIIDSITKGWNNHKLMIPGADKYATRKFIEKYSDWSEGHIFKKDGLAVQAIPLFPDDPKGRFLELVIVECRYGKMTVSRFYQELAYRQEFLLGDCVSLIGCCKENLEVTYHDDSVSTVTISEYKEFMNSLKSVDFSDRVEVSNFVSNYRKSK
ASAP1 GAP inh = ASAP1 ArfGAP inhibition | ASAP1-stimulated ARF1 GTP hydrolysis, GDP FP detection | inhibition, % at 16.5 µM | 360,000 tested, 0.19% active | AID 624377; in the data active = inhibition above about 25%;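 note: 0% = vehicle with enzyme and substrate and 100% = no enzyme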
FGF22 binding-1 = FGF22 (human) thermal shift binding | Q9HCT0 | recombinant FGF22 thermal shift, SYPRO orange fluorescence; percent of sucrose octasulfate shift, DMSO zero | activity (Tm shift, normalised), % at 9.99 µM | 340,000 tested, 1.5% active;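 active = mean Tm shift, scaled 0 neutral to 100 positive control, at about 1.3% or above, every replicate too, limit read from the data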
Efflux pump inh = blocks antifungal efflux pumps in multiplex yeast assay; 330,000 tested, 0.44% active; inhibition, % at 10 µM; S. cerevisiae Candida pump triplex, Nile Red efflux; AID 485275;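 active = plate passing quality check with inhibition over a set limit, or well fluorescence over plate mean plus 4 SD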;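 note: Nile Red retained in pooled yeast measured as flow cytometry median fluorescence; 0% = buffer negative control and 100% = Enniatin B positive control; higher means more Nile Red kept so more efflux inhibition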
ASAP1 inh confirm = confirmation of human ASAP1 inhibitors; inhibition, % at 16.5 µM; 620 tested, 37% active; shares compounds with ASAP1 GAP inh; ASAP1-stimulated Arf1 GTPase, GDP fluorescence polarization;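 active = mean inhibition over triplicates exceeds the hit threshold derived for the earlier primary screening run, cut at about 25% in these data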
ARFGAP1 confirm = confirmation of rat ARFGAP1 inhibitors; shares compounds with ARFGAP1 inh; ARFGAP1-stimulated ARF1 GTP hydrolysis, GDP tracer FP; AID 651608; inhibition, % at 16.5 µM; 890 tested, 30% active;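 active = average inhibition over triplicates above the hit cutoff set in the earlier primary screen, cut at about 25% in these data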;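 note: 0% = Arfgap1 plus ARF1-GTP with DMSO and 100% = wells lacking Arfgap1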
FGF22 binding-2 = binders of human FGF22 by thermal shift. shares compounds with FGF22 binding-1. recombinant FGF22 thermal shift, SYPRO orange fluorescence. thermal shift activity, °C (ΔTm) at 38 µM. AID 720646. 1,000 tested, 2% active;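 active = fitted rise in melting shift crosses a set limit at or below the top valid dose tested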
TSA no protein = shows thermal shift signal without protein, FGF22 counter-screen; compound-only SYPRO orange thermal shift counter-screen, no protein; AID 743019; 1,000 tested, 2% active; shares compounds with FGF22 binding-1; AC50, µM (series often up to 38 µM);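 active = rising signal whose fitted curve reaches the 0.54 level within the top valid dose, showing a melting point, actives reach about 13 µM in these data; inactive = the rest, including activity in the opposite direction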; note: value is where the raw curve crosses a fixed level and not half-maximal
* = called active by the depositor; i = inactive; / = no result shown; ! = repeats disagree. Sampled rows, rich in hits. Any-hit rate of the full collection: about 1.9%.

SMILES	ARFGAP1 inh	Rtt109 HAT inh	ASAP1 GAP inh	FGF22 binding-1	Efflux pump inh	others
CN(C)c1ccc(/C=C/C=C/c2sc3ccccc3[n+]2C)cc1	92*	-1	80*	0	0	ASAP1 inh confirm=109*;ARFGAP1 confirm=127*
CN1CCN(Cc2cc(C(C)(C)C)c(O)c(C(C)(C)C)c2)CC1	26*	12	7	/	0	ARFGAP1 confirm=6
O=c1[nH]c2cc(Cl)ccc2n1C1CCN(Cc2ccc(-c3nc4ccc(F)cc4nc3-c3ccccc3)cc2)CC1	4	/	18	0	/
Cc1ccc(OC(=O)N(C)C[C@@H]2OCc3cnnn3CCCC(=O)N([C@@H](C)CO)C[C@H]2C)cc1	2	/	-4	0	/
Cc1ccc(S(=O)(=O)N(C)C[C@H]2Oc3cc(Br)ccc3S(=O)(=O)N([C@H](C)CO)C[C@@H]2C)cc1	-6	/	-14	1.6*!	/	FGF22 binding-2=-1.9;TSA no protein=10µM*
Cc1cccc(C(O)(C(=O)NNC(=O)CN2CCN(C)CC2)c2cccc(C)c2)c1	3	5	1	0	0
Nc1c(C(=O)NCc2ccco2)c2nc3ccccc3nc2n1Cc1ccccc1	4	-68	1	/	0
CC(=O)c1ccc2c(c1)C1C(Cl)C(Sc3ccccc3[N+](=O)[O-])CC1C(C(=O)O)N2 (stereo unspecified)	0	-1	-1	/	0
CC(c1ccccc1F)n1cc(C(=O)Nc2ccc3nc[nH]c3c2)nn1 (stereo unspecified)	14	2	23	/	0
CCOCCCn1c(N)c(C(=O)Nc2sc3c(c2C(=O)OC)CCCC3)c2nc3ccccc3nc21	25*	-5	34*	/	0	ASAP1 inh confirm=14;ARFGAP1 confirm=4
Clc1cccc(NC2=NCCS2)c1	-13	/	0	0	/
COC(=O)C1=C(c2ccc(F)cc2F)C[C@@H]2CC[C@H]1N2C(=O)NCCNC(C)=O	/	-5	/	/	0
Cn1cc(C(=O)NC2CC2)c2ccccc21	4	7	-14	0	0
CN(C)c1ccc(/C=C/c2cc[n+](C)c3ccccc23)cc1	37*	181*!	44*	-1	/	ASAP1 inh confirm=51*;ARFGAP1 confirm=49*
C[C@@H]1CN([C@@H](C)CO)C(=O)CCCn2nncc2CO[C@@H]1CN(C)C(=O)Oc1ccc2ccccc2c1	-9	/	-4	0	/
O=C(O)c1cccc2c1NC(C(=O)O)C1CC(Sc3ccccc3[N+](=O)[O-])C(Cl)C21 (stereo unspecified)	35*	60*	59*	/	0	ASAP1 inh confirm=61*;ARFGAP1 confirm=87*
O=C(c1cccc2ccccc12)C1CCCN(Cc2ccon2)C1 (stereo unspecified)	15	-7	9	2.2*	0	FGF22 binding-2=-0.008;TSA no protein=i
CCC(C)n1c(O)c(C(c2ccccn2)c2c(O)n(C(C)CC)c(=S)[nH]c2=O)c(=O)[nH]c1=S (stereo unspecified)	-6	-5	0	26*	0	FGF22 binding-2=-0.062;TSA no protein=i
COCCCn1c(N)c(C(=O)NCCC(C)C)c2nc3ccccc3nc21	23	1	27*	/	0	ASAP1 inh confirm=9
Nc1c(C(=O)NCc2ccco2)c2nc3ccccc3nc2n1Cc1ccc(F)cc1	0	-10	32*	/	0	ASAP1 inh confirm=14
N/C(=N\[N+](=O)[O-])N1CCN(C(=O)c2ccccc2)CC1	5	/	4	0	0
COc1ccc(-n2c(O)c(C=NCc3ccc4c(c3)OCO4)c(=O)[nH]c2=O)cc1	5	8	-4	0	0
N#CC(C#N)=Cc1cccnc1	-6	9	-1	0	0
S=C(NCCc1ccccc1)N1Cc2ccc(Br)cc2-n2nncc2C1	26*	/	2	0	/	ARFGAP1 confirm=5
N/C(=N\[N+](=O)[O-])NCCCC(NC(=O)CNC(=O)c1ccccc1)C(=O)O (stereo unspecified)	2	-10	-1	2.5*	0	FGF22 binding-2=0.08;TSA no protein=i
SMILES	ARFGAP1 inh	Rtt109 HAT inh	ASAP1 GAP inh	FGF22 binding-1	Efflux pump inh	others
CCOP(=O)(OCC)C(O)c1cccc([N+](=O)[O-])c1 (stereo unspecified)	26*	4	11	0	0	ARFGAP1 confirm=-1
Cc1ccc(S(=O)(=O)N(C)C[C@@H]2Oc3cc(Br)ccc3S(=O)(=O)N([C@@H](C)CO)C[C@H]2C)cc1	/	/	/	2.2*	/	FGF22 binding-2=-0.038;TSA no protein=i
O=[N+]([O-])c1ccccc1CCl	7	-16	-2	0	0
CCC(C)C1NC(=O)C(NC(=O)C(CC(C)C)N(C)C(=O)C2CCCN2C(=O)C(C)O)C(C)OC(=O)C(Cc2ccc(OC)cc2)N(C)C(=O)C2CCCN2C(=O)C(CC(C)C)NC(=O)[C@H](C)C(=O)[C@H](C(C)C)OC(=O)CC1O (stereo partly specified)	5	6	27*	0	/	ASAP1 inh confirm=3
CCC(=NCCCn1ccnc1)c1c(O)n(Cc2ccccc2)c(=O)[nH]c1=O	19	-1	-14	/	0
CCC(=O)OC1(c2cccc(C)c2)CC(C)N(C)CC1C (stereo unspecified)	8	-7	-7	/	0
OC(CNCCc1c[nH]c2ccccc12)c1ccccc1 (stereo unspecified)	3	2	-2	1.4*	0	FGF22 binding-2=-0.17;TSA no protein=i

Compound activity as filed in PubChem BioAssay.
